# Results collected from several papers.
# Each line is one published result; the experiments were not run side by side.
# Effect on: cell growth or viability
Compound,cell line,technique,concentration,time,setting,endpoint,result
COc1cccc2c1C(=O)c1c(O)c3c(c(O)c1C2=O)C[C@@](O)(C(=O)CO)C[C@@H]3O[C@H]1C[C@H](N)[C@H](O)[C@H](C)O1,A549,MTT,100 µg/mL,48 h,serum-free,viability,12.4%
C=CCOc1ccc2c(C)c(CC)c(=O)oc2c1C,PC-3,MTT,31.25 µg/mL,,,viability,99.7%
C=CC(=O)NC1CCN(c2ncc3ncnc(Nc4ccc(Oc5ccc6c(c5)ncn6C)c(C)c4)c3n2)CC1,NCI-H2170,,,,,IC50,0.0581 µM
CCc1c(C)c2ccc(OCC=Cc3ccccc3)c(C)c2oc1=O,PC-3,MTT,250 µg/mL,,,viability,18.1%
COc1ccc(-c2cc(-c3ccc(C)cc3)nc3[nH]c(=O)[nH]c(=O)c23)cc1OC,PC-3,MTT,,48 h,,IC50,39.1 µM
O=C(C=Cc1ccccc1)Nc1cc(-c2ccnc(N3CCOCC3)c2)ccn1,A549,MTT,5 µM,,,inhibition,76.7%
C=CCNC(=S)NNC(=O)COc1ccc2c(C)c(CC)c(=O)oc2c1C,PC-3,MTT,1000 µg/mL,,,viability,2.65%
COc1ccc(-c2cc(-c3ccc(Br)cc3)c3c(=O)[nH]c(=O)[nH]c3n2)cc1,PC-3,MTT,,48 h,,IC50,15.9 µM
COc1cc2ncnc(N(C)c3ccc4c(c3)/C(=C/c3ccccc3)C(=O)N4C)c2cc1OC (mixture of isomers),A549,MTT,,,,IC50,3.24 µM
O=C(CCc1ccccc1)Nc1cc(-c2ccnc(N3CCC(O)CC3)c2)ccn1,A549,MTT,5 µM,,,inhibition,65.7%
CCc1c(C)c2ccc(OCC(=O)NNC(=S)Nc3ccccc3)c(C)c2oc1=O,PC-3,MTT,31.25 µg/mL,,,viability,48.3%
Cc1cc(NC(=O)C=Cc2ccccc2)cc(-c2ccnc(N3CCOCC3)c2)c1,A549,MTT,5 µM,,,inhibition,17.7%
Cc1nc(Nc2ccc3c(c2)C(C)(C)C(=O)N3C)c2ccccc2n1,A549,MTT,,,,IC50,2.09 µM
Cc1cccc(/C=C/C(=O)Nc2cccc(-c3ccnc(N4CCOCC4)c3)c2)c1,A549,MTT,5 µM,,,inhibition,29.4%
Cc1c(Cc2ccccc2)c(=O)oc2c(C)c(OCC(=O)NN=Cc3ccc(Cl)cc3)ccc12,PC-3,MTT,31.25 µg/mL,,,viability,61.2%
O=C(O)c1ccc2c(c1)nc(Nc1cccc(Cl)c1)c1ccncc12,NCI-H522,crystal violet,,48 h,,IC50,3.1 µM
Cc1nc(Nc2ccc3c(c2)CC(=O)N3)c2ccccc2n1,A549,MTT,,,,IC50,28.5 µM
COc1cccc2c1C(=O)c1c(O)c3c(c(O)c1C2=O)C[C@@](O)(C(=O)CO)C[C@@H]3O[C@H]1C[C@H](N)[C@H](O)[C@H](C)O1,HUVEC,MTT,,24 h,,IC50,6.5 µM
CCOc1ccc2c(C)c(CC)c(=O)oc2c1C,PC-3,MTT,125 µg/mL,,,viability,51%
O=C(C=Cc1ccc(F)cc1)Nc1cc(-c2ccnc(N3CCC(O)CC3)c2)ccn1,A549,MTT,5 µM,,,inhibition,65.9%
Cc1c(Cc2ccccc2)c(=O)oc2c(C)c(OCC(=O)NN=Cc3ccccc3)ccc12,PC-3,MTT,125 µg/mL,,,viability,21.2%
O=C(C=Cc1cccc(F)c1)Nc1cc(-c2ccnc(N3CCC(O)CC3)c2)ccn1,A549,MTT,5 µM,,,inhibition,65%
Cc1nc(Nc2ccc3c(c2)/C(=C/c2ccccc2)C(=O)N3C)c2ccccc2n1,A549,MTT,,,,IC50,27.8 µM
O=C(C=Cc1ccccc1)Nc1cccc(-c2ccnc(N3CCOCC3)c2)c1,A549,MTT,5 µM,,,inhibition,49.3%
Cc1ccc(-c2cc(-c3ccc(Cl)c(F)c3)c3c(=O)[nH]c(=O)[nH]c3n2)cc1,PC-3,MTT,,48 h,,IC50,21.2 µM
O=C(C=Cc1ccccc1)Nc1cccc(-c2ccnc(N3CCC(CO)CC3)c2)c1,A549,MTT,5 µM,,,inhibition,59.1%
CCC[C@H]1NC(=O)[C@H](Cc2cc(Cl)ccc2-c2cnn(C)c2)N(C)C(=O)[C@H](CC(C)C)NC(=O)[C@@H](N(C)C(=O)[C@H](CCCCN2CCOCC2)NC(=O)[C@@H](c2cccnc2)C2CCCCC2)CCCCNC1=O,NCI-H1048,MTT,,5 days,,GI50,3 µM
CC(=NNC(=O)COc1ccc2c(C)c(Cc3ccccc3)c(=O)oc2c1C)c1ccc(Br)cc1,PC-3,MTT,500 µg/mL,,,viability,2.33%
